Experiments:
HCT-15 = experiment: Effective dose against HCT-15 cell line.; format: functional; conditions: Homo sapiens, read-out: ED50 (the source's name)
In short: (§1)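 HCT-15 (MDR+) or NCI-H460 (MDR−) cells in growth medium treated with compounds over a range of concentrations for 48 h. Cells then trypsinized and counted per well with a Coulter counter. ED50 derived from cell number. Compounds at 1 μM or below were retested in both lines. Values reported as mean ± SD.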

NCI-H460 = experiment: Effective dose against NCI-H460 cell line.; format: functional; conditions: Homo sapiens, read-out: ED50 (the source's name); in short: as §1
[1] = Volume of distribution following intravenous dosing, tested in vivo in mice; format: ADME, organism-based; conditions: mouse, read-out: Vc
Mus musculus [2] = experiment: (§2) Half-life following intravenous dosing, tested in vivo in mice; format: ADME, organism-based
[3] = Integrated compound concentration with respect to time following oral dosing, tested in vivo in mice; format: ADME, organism-based; conditions: mouse
[4] = Oral bioavailability in mouse; format: ADME, organism-based; conditions: in vivo
Mus musculus [5] = experiment: Time to maximum plasma concentration following oral dosing, tested in vivo in mice; conditions: in vivo
Mus musculus [6] = experiment: (§3) Maximum plasma concentration following intravenous dosing, tested in vivo in mice; format: ADME, organism-based; set-up: route intravenous; conditions: in vivo
Mus musculus [7] = experiment: (§4) Area under the curve following intravenous dosing, integrated compound concentration with respect to time, tested in vivo in mice; format: ADME, organism-based
[8] = as §2; format: ADME, organism-based; conditions: mouse
[9] = Time to maximum plasma concentration following oral dosing, tested in vivo in mice; conditions: mouse, plasma
[10] = as §3; format: ADME, organism-based; set-up: route intravenous; conditions: mouse, plasma
[11] = as §4; format: ADME, organism-based; conditions: mouse

EC50 (HCT-15) | EC50 (NCI-H460) | Structure (SMILES) | other results
0.66 µM | 0.32 µM | COc1cc(C2CN=C(c3ccc4c(c3)CCCN4C)O2)cc(OC)c1OC (configuration not stated) | –
0.082 µM | 0.063 µM | COc1cc(C2CN=C(c3ccc(C)c(N)c3)O2)cc(OC)c1OC (configuration not stated) | –
0.042 µM | 0.059 µM | COc1cc(C2OC(c3ccc(N)c(C)c3)=NN2C(C)=O)cc(OC)c1OC (configuration not stated) | Vd [1]: 2.2 L/kg; T1/2 (Mus musculus [2]): 66 min; AUC [3]: 0.147 µg·h/mL; bioavailability [4]: 7%; T max (Mus musculus [5]): 102 min; Cmax (Mus musculus [6]): 0.059 µg/mL; AUC (Mus musculus [7]): 2.109 µg·h/mL
0.082 µM | 0.073 µM | COc1ccc(C2=NCC(c3cc(OC)c(OC)c(OC)c3)O2)cc1N (configuration not stated) | –
0.18 µM | 0.48 µM | COc1cc(C2OC(c3ccc(N(C)C)cc3)=NN2C(=O)CNC(C)=O)cc(OC)c1OC (configuration not stated) | –
92 µM | 106 µM | COc1cc(-c2nnc(-c3ccc(N(C)C)cc3)o2)cc(OC)c1OC | –
0.035 µM | 0.04 µM | COc1cc(C2OC(c3ccc(N(C)C)cc3)=NN2C(=O)CNC=O)cc(OC)c1OC (configuration not stated) | –
0.019 µM | 0.072 µM | COc1cc(C2OC(c3ccc(N(C)C)cc3)=NN2C(=O)COC(C)=O)cc(OC)c1OC (configuration not stated) | –
1.5 µM | 5.7 µM | CC(=O)N1N=C(c2ccc(N(C)C)cc2)OC1c1cc(C)c(C)c(C)c1 (configuration not stated) | –
7.5 µM | 6.8 µM | COc1ccc(C2OC(c3ccc(N(C)C)cc3)=NN2C(C)=O)c(OC)c1OC (configuration not stated) | –
0.12 µM | 0.35 µM | COc1cc(C2CN=C(c3ccc(N(C)C)cc3)O2)cc(OC)c1OC (configuration not stated) | Vd [1]: 3.3 L/kg; half-life [8]: 48 min; AUC [3]: 1.66 µg·h/mL; bioavailability [4]: 49%; Tmax [9]: 54 min; Cmax [10]: 0.891 µg/mL; AUC [11]: 3.41 µg·h/mL
71 µM | 40 µM | COc1cc(OC)c(C2OC(c3ccc(N(C)C)cc3)=NN2C(C)=O)c(OC)c1 (configuration not stated) | –
0.28 µM | 0.51 µM | COC(=O)c1c(OC)cc(C2OC(c3ccc(N)c(C)c3)=NN2C(C)=O)cc1OC (configuration not stated) | –
45 µM | 33 µM | CCOC(=O)C(=O)N1N=C(c2ccc(N(C)C)cc2)OC1c1cc(OC)c(OC)c(OC)c1 (configuration not stated) | –
2.4 µM | 8.3 µM | COc1cc(C2COC(c3ccc(N(C)C)cc3)O2)cc(OC)c1OC (configuration not stated) | –
231 µM | 1000 µM | COc1cc(-c2nnc(-c3ccc(N(C)C)cc3)s2)cc(OC)c1OC | –
40 µM | 106 µM | COC(=O)N1N=C(c2ccc(N(C)C)cc2)OC1c1cc(OC)c(OC)c(OC)c1 (configuration not stated) | –
0.026 µM | 0.043 µM | COc1cc(C2OC(c3ccc(N(C)C)cc3)=NN2C(=O)CO)cc(OC)c1OC (configuration not stated) | –
0.62 µM | 0.63 µM | COc1cc(C2OC(c3ccc(N)c(C)c3)=NN2C(C)=O)cc2c1OCO2 (configuration not stated) | –

EC50 (HCT-15) | EC50 (NCI-H460) | Structure (SMILES) | other results
178 µM | 60 µM | CCCCNC(=O)c1c(OC)cc(C2OC(c3ccc(N)c(C)c3)=NN2C(C)=O)cc1OC (configuration not stated) | –
0.61 µM | 0.82 µM | COc1cc(C2CN=C(c3ccc4c(c3)CCN4C)O2)cc(OC)c1OC (configuration not stated) | –
0.097 µM | 0.116 µM | COc1cc(C2CN=C(c3ccc4[nH]ccc4c3)O2)cc(OC)c1OC (configuration not stated) | –
198 µM | 1000 µM | COc1cc(OC)c(C2OC(c3ccc(N)c(C)c3)=NN2C(C)=O)cc1OC (configuration not stated) | –
0.61 µM | 0.35 µM | COc1cc(C2SC(c3ccc(N(C)C)cc3)=NN2C(C)=O)cc(OC)c1OC (configuration not stated) | –
0.15 µM | 0.53 µM | COc1cc(C2OC(c3ccc(N(C)C)cc3)=NN2C(=O)CN=[N+]=[N-])cc(OC)c1OC (configuration not stated) | –
365 µM | 1000 µM | COc1cc(-c2cc(-c3ccc(N)c(C)c3)nn2C(C)=O)cc(OC)c1OC | –
78 µM | 13 µM | COc1cc(C2OC(c3ccc(N(C)C)cc3)=NN2C(C)=O)cc(OC)c1OC(C)=O (configuration not stated) | –
80 µM | 74 µM | COc1cc(C2OC(c3ccc(N(C)C)cc3)=NN2C(=O)CN(C)C)cc(OC)c1OC (configuration not stated) | –
0.16 µM | 0.26 µM | COc1cc(C2OC(c3cccc(N(C)C)c3)=NN2C(C)=O)cc(OC)c1OC (configuration not stated) | –
0.65 µM | 0.66 µM | COc1cc(C2OC(c3ccc(N(C)C)cc3)=NN2C(=O)CN)cc(OC)c1OC (configuration not stated) | –
65 µM | 109 µM | COc1cc(C2OC(c3ccccc3N(C)C)=NN2C(C)=O)cc(OC)c1OC (configuration not stated) | –
4.3 µM | 72 µM | COc1cc(C2CN=C(c3ccc4nc(O)oc4c3)O2)cc(OC)c1OC (configuration not stated) | –
0.096 µM | 0.12 µM | COc1cc(C2OC(c3ccc(N(C)C)cc3)=NN2C=O)cc(OC)c1OC (configuration not stated) | –
0.033 µM | 0.044 µM | COc1cc(C2OC(c3ccc(N(C)C)cc3)=NN2C(C)=O)cc(OC)c1OC (configuration not stated) | Vd [1]: 3.3 L/kg; T1/2 (Mus musculus [2]): 66 min; AUC [3]: 0.155 µg·h/mL; bioavailability [4]: 4.9%; T max (Mus musculus [5]): 24 min; Cmax (Mus musculus [6]): 0.113 µg/mL; AUC (Mus musculus [7]): 3.17 µg·h/mL
0.018 µM | 0.028 µM | COc1cc(C2CN=C(c3ccc4c(ccn4C)c3)O2)cc(OC)c1OC (configuration not stated) | Vd [1]: 1.4 L/kg; half-life [8]: 114 min; AUC [3]: 1.78 µg·h/mL; bioavailability [4]: 35%; Tmax [9]: 24 min; Cmax [10]: 0.799 µg/mL; AUC [11]: 5.12 µg·h/mL
8.2 µM | 5.1 µM | COc1ccc(C2OC(c3ccc(N(C)C)cc3)=NN2C(C)=O)cc1OC (configuration not stated) | –
0.54 µM | 0.015 µM | CC(=O)O[C@H]1C(=O)[C@@]2(C)[C@H]([C@H](OC(=O)c3ccccc3)[C@]3(O)C[C@H](OC(=O)[C@H](O)[C@@H](NC(=O)c4ccccc4)c4ccccc4)C(C)=C1C3(C)C)[C@]1(OC(C)=O)CO[C@@H]1C[C@@H]2O [PACLITAXEL] | –

Source: ChEMBL document CHEMBL1134306, “New antimitotic agents with activity in multi-drug-resistant cell lines and in vivo efficacy in murine tumor models” (J Med Chem, 2001)
